Assay results pooled from the literature.
Protocols differ between the studies behind these lines.
Target: Calcium/calmodulin-dependent protein kinase type II subunit delta (CAMK2D, Homo sapiens, UniProt Q13557)

SMILES | test | setting | remaining binding
CNC(=O)[C@@H]1CC[C@@H](n2c(-c3ccc4cnccc4c3)nc3ccc(C(=O)NCc4cccc(C(N)=O)c4)cc32)C1 | binding, competition with immobilised ligand | 1 µM | 87%
N[C@H]1CCN(c2nccc(-c3cnn4ncccc34)n2)C1 | binding | 1 µM | 100%
Cn1nc(C(F)(F)F)cc1-c1cnc(N2CCc3cc(S(=O)(=O)Nc4c(F)cc(Cl)cc4F)cc(N4CCCC4=O)c32)nc1 | cell-free assay, competition with immobilised ligand | 1 µM | 99%
CN(C)c1nccc(-c2cnc3ncccn23)n1 | binding | 1 µM | 100%
COc1ccc2cc(OCC3(C(=O)O)CN(C(=O)c4ccc(F)cc4)C3)ccc2c1 | cell-free assay, competition with immobilised ligand | 1 µM | 100%
COc1ncc2cc3ccccc3nc2c1C#N | cell-free assay, competition with immobilised ligand | 5 µM | 98%
O=C(c1ccc(Nc2ncc(Cl)c(-c3cc4ccccc4s3)n2)cc1)N1CCC(N2CCCC2)CC1 | binding, competition with immobilised ligand | 1 µM | 80%
FC(F)(F)Oc1cccc(-c2cnc3ccc(-c4ccncc4)nn23)c1 | cell-free assay, competition with immobilised ligand | 5 µM | 33%
CCc1ccccc1C(=O)Nc1n[nH]c2c(C)c(F)c(C3C(C#N)=C(C)N(C)C(C)=C3C#N)cc12 | cell-free assay, competition with immobilised ligand | 1 µM | 78%
C[C@@H]1CCN(c2nccc(-c3cnn4ncccc34)n2)C1 | binding | 1 µM | 100%
Cc1c(C(=O)O)cc(-c2ccc(C3CCNCC3)cc2)c2ccc(-c3ccc(C(F)(F)F)cc3)cc12 | cell-free assay, competition with immobilised ligand | 1 µM | 100%
COc1cnc(Nc2cccc(S(N)(=O)=O)c2)nc1N1CCN(c2ccccc2)C(=O)C1 | binding, competition with immobilised ligand | 1 µM | 100%
O=c1nc(-c2ccccn2)sc2ccccc12 | cell-free assay, competition with immobilised ligand | 1 µM | 90%
O=C(c1ccc(Nc2nccc(-c3cc4ccccc4s3)n2)cc1)N1CCC(N2CCCC2)CC1 | binding, competition with immobilised ligand | 1 µM | 81%
CN(C)c1nccc(-c2cnn3ncccc23)n1 | binding | 1 µM | 100%
CCS(=O)(=O)c1cc2cc(C[C@](O)(CC(C)(C)c3ccc(F)cc3C(N)=O)C(F)(F)F)[nH]c2cn1 | cell-free assay, competition with immobilised ligand | 1 µM | 100%
CN(CCCC(F)(F)F)c1nccc(-c2cnn3ncccc23)n1 | binding | 1 µM | 100%
O=C(NCC1CCOCC1)c1n[nH]cc1NC(=O)c1c(F)cccc1F | binding, competition with immobilised ligand | 1 µM | 89%
Cc1cnn2ncc(-c3ccnc(N(C)C)n3)c2c1 | binding | 1 µM | 78%
Nc1ncc2c(n1)-c1c([nH]c3ccc(C#CC4CC4)cc13)CCCC2 | binding, competition with immobilised ligand | 1 µM | 95%
O=C(NCCCN1CCOCC1)c1ccc(Nc2ncc(Cl)c(-c3ccc(Cl)s3)n2)cc1 | binding, competition with immobilised ligand | 1 µM | 83%
C[C@@H](c1ccc(-n2cnc3c(N)ncnc32)cc1)N1CCc2nn(C)c(Cc3ccccc3)c2C1=O | binding, competition with immobilised ligand | 0.1 µM | 93%
